ChEMBL document CHEMBL3351347, “Eight pairs of epimeric triterpenoids involving a characteristic spiro-E/F ring from Abies faxoniana” (J Nat Prod, 2015)
Active and inactive are the calls of the source. No cut-off for these calls is given here.

Columns and labels:
[1] = system: HepG2; assay: Cytotoxicity against human HepG2 cells after 24 hrs by MTT assay; type: functional, cell-based; conditions: HepG2, 24 h
Procedure, shortened: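 Cells grown in DMEM with 10% FBS, penicillin/streptomycin at 37 °C, 5% CO2. MTT (5 mg/mL solution) added for 2−4 h at 37 °C, formazan dissolved in DMSO, absorbance read at 570 nm. Viability = mean OD of treated wells / DMSO-control OD; IC50 from viability.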

[2] = Cytotoxicity against human HuH7 cells after 24 hrs by MTT assay; type: functional, cell-based; conditions: Huh-7, 24 h
Procedure, shortened: (§1)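 Cells grown in DMEM with 10% FBS, penicillin/streptomycin at 37 °C, 5% CO2. […] MTT (5 mg/mL solution) added for 2−4 h at 37 °C, formazan dissolved in DMSO, absorbance read at 570 nm. Viability = mean OD of treated wells / DMSO-control OD; IC50 from viability.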

[3] = system: SMMC-7721; assay: Cytotoxicity against human SMMC7721 cells after 24 hrs by MTT assay; type: functional, cell-based; conditions: SMMC-7721, 24 h; procedure, shortened: as §1
[4] = Cytotoxicity against human QSG7701 cells after 24 hrs by MTT assay; type: cell-based; conditions: QSG7701, 24 h; procedure, shortened: as §1
[5] = system: Huh-7; assay: Induction of cell cycle arrest in human HuH7 cells assessed as increase in accumulation at G2/M phase at 5 to 20 uM after 24 hrs by propidium iodide staining based flow cytometry; type: functional
Procedure, shortened: (§2)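 Huh7 exposed 24 h to 5, 10, 20 μM. Cells washed in PBS with 2% FBS, then 3 × 10^5 cells/mL fixed overnight in cold absolute EtOH at 4 °C. After two PBS washes, stained with PI solution (3.8 mM sodium citrate, 20 μg/mL PI in PBS) plus RNase A, 30 min at room temperature in the dark. DNA content read by flow cytometry; means ± SEM, three independent experiments.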

[6] = system: Huh-7; assay: Induction of cell cycle arrest in human HuH7 cells assessed as reduction in accumulation at G0/G1 phase at 5 to 20 uM after 24 hrs by propidium iodide staining based flow cytometry; type: functional; procedure, shortened: as §2
[7] = system: Huh-7; assay: Induction of cell cycle arrest in human HuH7 cells assessed as reduction in accumulation at S phase at 5 to 20 uM after 24 hrs by propidium iodide staining based flow cytometry; type: functional; procedure, shortened: as §2
[8] = system: Huh-7; assay: Induction of apoptosis in human HuH7 cells at 5 to 20 uM after 24 hrs by annexin V-FITC and propidium iodide double staining based flow cytometry; type: functional, cell-based
Procedure, shortened: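 Huh7 exposed 24 h to 5, 10, 20 μM, then collected, PBS-washed and resuspended in binding buffer with annexin V-FITC (10 μg/mL) for 10 min in the dark. PI (20 μg/mL) added, samples read by flow cytometry immediately. Means ± SEM, three independent experiments.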

[9] = system: Huh-7; assay: Induction of intracellular ROS production in human HuH7 cells at 5 to 20 uM after 24 hrs by carboxy-H2DCFDA staining based flow cytometry; type: functional, cell-based
Procedure, shortened: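 Huh7 exposed 24 h to 5, 10, 20 μM, harvested, PBS-washed, then loaded in DMEM with 10 μM carboxy-H2DCFDA for 30 min at 37 °C. Washed again; fluorescence measured by flow cytometry as an index of intracellular ROS.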

[10] = system: Huh-7; assay: Induction of intracellular ROS production in human HuH7 cells at 20 uM pre-treated with 10 mM ROS scavenger NAC measured after 24 hrs post dose by carboxy-H2DCFDA staining based flow cytometry

Compound	IC50 [1] [µM]	IC50 [2] [µM]	IC50 [3] [µM]	IC50 [4] [µM]	Activity [5]	Activity [6]	Activity [7]	Activity [8]	Activity [9]	Activity [10]
C[C@@H]1C[C@]2(C[C@@H](C)[C@@]3(CC[C@]4(C)[C@]3(C)CC[C@@]35O[C@@]43[C@@H](OC(=O)Cc3ccccc3)C[C@H]3C(C)(C)C(=O)CC[C@@]35C)O2)OC1=O	> 50	> 50	> 50	> 50						
C[C@@H]1C[C@]2(C[C@@H](C)[C@@]3(CC[C@@]4(C)C5=CC[C@H]6C(C)(C)C(=O)CC[C@]6(C)[C@@H]5CC[C@@]43C)O2)OC1=O	14.1	13.5	20.7	15.5						
COc1cccc2c1C(=O)c1c(O)c3c(c(O)c1C2=O)C[C@@](O)(C(=O)CO)C[C@@H]3O[C@H]1C[C@H](N)[C@H](O)[C@H](C)O1 [DOXORUBICIN]		0.7	0.3	2.9						
C[C@@H]1C[C@]2(C[C@@H](C)[C@@]3(CC[C@@]4(C)C(=O)[C@@]5(CC[C@@]43C)[C@@H](O)C[C@H]3C(C)(C)C(=O)CC[C@@]35C)O2)OC1=O	15.4	12.3	10.1	8.2						
C[C@@H]1C[C@]2(C[C@@H](C)[C@@]3(CC[C@@]4(C)[C@H]5CC[C@H]6C(C)(C)[C@H](O)CC[C@@]67C[C@]57CC[C@@]43C)O2)OC1=O	21.1	16	25.2	> 50						
C[C@@H]1C[C@@]2(C[C@@H](C)[C@@]3(CC[C@@]4(C)C5=CC[C@H]6C(C)(C)C(=O)CC[C@]6(C)[C@@H]5CC[C@@]43C)O2)OC1=O	14.1	13.5	20.7	15.5						
CC(=O)O[C@@H]1CC[C@]23C[C@@]24CC[C@@]2(C)[C@@](C)(CC[C@]25O[C@@]2(C[C@@H](C)C(=O)O2)C[C@H]5C)[C@H]4CC[C@H]3C1(C)C	9.8	7.5	10.7	> 50	Active	Active	Active	Dose-dependent effect	Active	inactive
C[C@@H]1C[C@@]2(C[C@@H](C)[C@@]3(CC[C@@]4(C)C5=C(C(=O)C[C@@]43C)[C@@]3(C)CCC(=O)C(C)(C)[C@@H]3CC5)O2)OC1=O	31.2	> 50	> 50	26.8						
CO[C@@H]1CC[C@@]2(C)[C@@H](C[C@H](O)[C@@]23CC[C@]2(C)[C@@H]([C@H](C)C[C@@H]4C=C(C)C(=O)O4)CC[C@@]2(C)C3=O)C1(C)C	20.6	35.1	> 50	> 50						
C[C@@H]1C[C@@]2(C[C@@H](C)[C@@]3(CC[C@@]4(C)[C@H]5CC[C@H]6C(C)(C)[C@H](O)CC[C@@]67C[C@]57CC[C@@]43C)O2)OC1=O	21.1	16	25.2	> 50						
CC1=CC(O)(C[C@@H](C)C2=CC[C@@]3(C)C4=C(CC[C@]23C)[C@@]2(C)CCC(=O)C(C)(C)[C@@H]2CC4)OC1=O (some centres not stated) [NEOABIESLACTONE E]	16.7	20.9	13.4	10.1						
C/C(=C/CC[C@@H](C)[C@H]1CC[C@@]2(C)C3=CC[C@H]4C(C)(C)[C@@H](O)CC[C@]4(C)[C@@H]3CC[C@]12C)C(=O)O	> 50	> 50	> 50	> 50						
C[C@H](CC(=O)C[C@@H](C)[C@]1(C)CC=C2C3=CC[C@H]4C(C)(C)[C@H](O)CC[C@]4(C)[C@@H]3CC[C@]21C)C(=O)O	> 50	> 50	> 50	42.4						
C[C@@H]1C[C@]2(C[C@@H](C)[C@@]3(CC[C@@]4(C)[C@H]5CC[C@H]6C(C)(C)C(=O)CC[C@]6(C)[C@@H]5CC[C@@]43C)O2)OC1=O	> 50	18.4	28.3	> 50						
C[C@@H]1C[C@@]2(C[C@@H](C)[C@@]3(CC[C@@]4(C)[C@H]5CC[C@H]6C(C)(C)C(=O)CC[C@]6(C)[C@@H]5CC[C@@]43C)O2)OC1=O	> 50	18.4	28.3	> 50						
C[C@@H]1C[C@]2(C[C@@H](C)[C@@]3(CC[C@@]4(C)C5=CC[C@H]6C(C)(C)[C@H](O)CC[C@]6(C)[C@@H]5CC[C@@]43C)O2)OC1=O	> 50	16.4	19.1	17.6						
C[C@@H]1C[C@]2(C[C@@H](C)[C@@]3(CC[C@@]4(C)C5=C(C(=O)C[C@@]43C)[C@@]3(C)CCC(=O)C(C)(C)[C@@H]3CC5)O2)OC1=O	31.2	> 50	> 50	26.8						
CC(=O)O[C@@H]1CC[C@]23C[C@@]24CC[C@@]2(C)[C@@](C)(CC[C@]25O[C@]2(C[C@@H](C)C(=O)O2)C[C@H]5C)[C@H]4CC[C@H]3C1(C)C	9.8	7.5	10.7	> 50	Active	Active	Active	Dose-dependent effect	Active	inactive
COC(=O)[C@H](C)CC(=O)C[C@@H](C)[C@]1(C)CC[C@@]2(C)C3=CC[C@H]4C(C)(C)[C@H](O)CC[C@]4(C)[C@@H]3CC=C21	> 50	> 50	> 50	> 50						
C[C@@H]1C[C@@]2(C[C@@H](C)[C@@]3(CC[C@@]4(C)C5=CC[C@H]6C(C)(C)[C@H](O)CC[C@]6(C)[C@@H]5CC[C@@]43C)O2)OC1=O	> 50	16.4	19.1	17.6						
C[C@@H]1C[C@@]2(C[C@@H](C)[C@@]3(CC[C@]4(C)[C@]3(C)CC[C@@]35O[C@@]43[C@@H](OC(=O)Cc3ccccc3)C[C@H]3C(C)(C)C(=O)CC[C@@]35C)O2)OC1=O	> 50	> 50	> 50	> 50						
C/C(=C/CC[C@@H](C)[C@H]1CC[C@@]2(C)C3=CC[C@H]4C(C)(C)C(=O)CC[C@]4(C)[C@@H]3CC[C@]12C)C(=O)O	24	> 50	> 50	> 50						
C[C@@H]1C[C@@]2(C[C@@H](C)[C@@]3(CC[C@@]4(C)C(=O)[C@@]5(CC[C@@]43C)[C@@H](O)C[C@H]3C(C)(C)C(=O)CC[C@@]35C)O2)OC1=O	15.4	12.3	10.1	8.2						
C[C@@H]1C[C@@H](C[C@@H](C)[C@@]2(O)CC[C@@]3(C)C4=C(CC[C@@]32C)[C@@]2(C)CCC(=O)C(C)(C)[C@@H]2CC4)OC1=O	> 50	40.1	34.6	37						
